pIC50: −log10 of the molar value.

Experiment [1] has as its target T1, Tyrosine-protein phosphatase non-receptor type 1 (Homo sapiens, UniProt P18031).
T1 sequence (P18031 whole entry): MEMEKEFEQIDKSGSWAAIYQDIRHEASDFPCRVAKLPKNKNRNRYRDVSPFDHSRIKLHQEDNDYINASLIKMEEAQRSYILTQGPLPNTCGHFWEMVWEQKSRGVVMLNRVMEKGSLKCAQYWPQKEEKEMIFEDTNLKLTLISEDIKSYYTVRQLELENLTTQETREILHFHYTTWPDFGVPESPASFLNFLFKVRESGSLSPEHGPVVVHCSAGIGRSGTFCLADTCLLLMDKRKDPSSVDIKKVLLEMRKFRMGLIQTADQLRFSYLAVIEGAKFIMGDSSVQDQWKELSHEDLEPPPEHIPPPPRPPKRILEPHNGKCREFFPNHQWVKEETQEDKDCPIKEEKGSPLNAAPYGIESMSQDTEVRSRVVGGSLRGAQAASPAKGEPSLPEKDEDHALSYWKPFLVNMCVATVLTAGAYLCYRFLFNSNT
The experiment is described as follows: Inhibition of human recombinant PTP1B catalytic domain. The procedure, abridged: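 Recombinant human PTP1B catalytic domain, 30 nM, with 2 mM pNPP substrate in 50 mM MOPS pH 6.5 at 30 °C. pNP release read continuously at 405 nm for 2 min. Initial rate comes from the early linear part of the curve. Inhibitors diluted around the estimated IC50. IC50 from nonlinear fit of % inhibition vs [I] with a Hill coefficient term.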

The target of experiment [2] is T2, Tyrosine-protein phosphatase non-receptor type 1 (Homo sapiens) (UniProt P18031).
T2 sequence (whole entry): T1 sequence (P18031 whole entry)
Description: Inhibition of human recombinant PTP1B catalytic domain at 20 ug/mL. The procedure, abridged:
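Human PTP1B catalytic domain (recombinant) hydrolysing 2 mM pNPP in 50 mM MOPS pH 6.5 at 30 °C. pNP formation followed at 405 nm for 2 min. Initial rate taken from the early linear region. Compounds tested at 20 µg/mL. Result given as percent inhibition.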

The pIC50 is −log10 of the IC50, conventionally taken in molar units. One may read the inhibition as the share of the control response that was lost under treatment. As for `O=C1C=CC(=O)C([C@@H]2O[C@H](Cn3cc(COC(=O)c4cccc(C(=O)OCc5cn(C[C@H]6O[C@@H](C7=CC(=O)C=CC7=O)[C@H](OC(=O)c7ccccc7)[C@@H](OC(=O)c7ccccc7)[C@H]6OC(=O)c6ccccc6)nn5)c4)nn3)[C@H](OC(=O)c3ccccc3)[C@H](OC(=O)c3ccccc3)[C@H]2OC(=O)c2ccccc2)=C1`, the pIC50 in experiment [1] is 6.14. Further, in experiment [2], the inhibition came out at 95.5%.
The like results for `O=C1C=CC(=O)C([C@@H]2O[C@H](Cn3cc(COC(=O)c4cccc(C(=O)OCc5cn(C[C@H]6O[C@@H](C7=CC(=O)C=CC7=O)[C@H](OC(=O)c7ccccc7)[C@@H](OC(=O)c7ccccc7)[C@@H]6OC(=O)c6ccccc6)nn5)c4)nn3)[C@@H](OC(=O)c3ccccc3)[C@H](OC(=O)c3ccccc3)[C@H]2OC(=O)c2ccccc2)=C1` were, in that order, 6.21 and 95.8%.
As to `CC(=O)O[C@H]1[C@@H](OC(C)=O)[C@@H](Cn2cc(COC(=O)c3cccc(C(=O)OCc4cn(C[C@H]5O[C@@H](C6=CC(=O)c7ccccc7C6=O)[C@H](OC(C)=O)[C@@H](OC(C)=O)[C@H]5OC(C)=O)nn4)c3)nn2)O[C@@H](C2=CC(=O)c3ccccc3C2=O)[C@@H]1OC(C)=O`, the inhibition in experiment [2] stood at 0.8%.
Still for that read-out and setting: under `COc1cc([C@@H]2O[C@H](CN3C=C(COC(=O)c4cccc(C(=O)OCC5=CN(C[C@H]6O[C@@H](c7cc(OC)c8ccccc8c7OC)[C@H](OC(C)=O)[C@@H](OC(C)=O)[C@H]6OC(C)=O)NN5)c4)NN3)[C@H](OC(C)=O)[C@H](OC(C)=O)[C@H]2OC(C)=O)c(OC)c2ccccc12` stands 7.5%.
Still for that read-out and setting: under `COc1cc([C@@H]2O[C@H](CN3C=C(COC(=O)c4cccc(C(=O)OCC5=CN(C[C@H]6O[C@@H](c7cc(OC)c8ccccc8c7OC)[C@H](OC(C)=O)[C@@H](OC(C)=O)[C@@H]6OC(C)=O)NN5)c4)NN3)[C@@H](OC(C)=O)[C@H](OC(C)=O)[C@H]2OC(C)=O)c(OC)c2ccccc12` stands 12.5%.
In the case of `COc1ccc(OC)c([C@@H]2O[C@H](Cn3cc(COC(=O)c4cccc(C(=O)OCc5cn(C[C@H]6O[C@@H](c7cc(OC)ccc7OC)[C@H](OC(=O)c7ccccc7)[C@@H](OC(=O)c7ccccc7)[C@@H]6OC(=O)c6ccccc6)nn5)c4)nn3)[C@@H](OC(=O)c3ccccc3)[C@H](OC(=O)c3ccccc3)[C@H]2OC(=O)c2ccccc2)c1`, in experiment [1], the pIC50 was 6.06. The inhibition in experiment [2] worked out at 97.8%.
The like results for `COc1ccc(OC)c([C@@H]2O[C@H](Cn3cc(COC(=O)c4cccc(C(=O)OCc5cn(C[C@H]6O[C@@H](c7cc(OC)ccc7OC)[C@H](OC(=O)c7ccccc7)[C@@H](OC(=O)c7ccccc7)[C@H]6OC(=O)c6ccccc6)nn5)c4)nn3)[C@H](OC(=O)c3ccccc3)[C@H](OC(=O)c3ccccc3)[C@H]2OC(=O)c2ccccc2)c1` were, in that order, 6.06 and 98.5%.
For `CC(=O)OC[C@H]1O[C@@H](C2=CC(=O)C=CC2=O)[C@H](OC(C)=O)[C@@H](OC(C)=O)[C@@H]1OC(C)=O`, the negative logarithm of the IC50 (pIC50) in experiment [1] was 5.31.
For `CC(=O)O[C@@H]1[C@@H](OC(C)=O)[C@H](C2=CC(=O)c3ccccc3C2=O)O[C@H](Cn2cc(COC(=O)c3cccc(C(=O)OCc4cn(C[C@H]5O[C@@H](C6=CC(=O)c7ccccc7C6=O)[C@H](OC(C)=O)[C@@H](OC(C)=O)[C@@H]5OC(C)=O)nn4)c3)nn2)[C@H]1OC(C)=O`, in experiment [2], the inhibition was determined as 8.5%.
